# Assay results as given in ChEMBL document CHEMBL2069286, “Discovery and biological evaluation of novel 4-amino-2-phenylpyrimidine derivatives as potent and orally active GPR119 agonists” (Bioorg Med Chem, 2012).
# Calls of active or inactive are those of the source. No cut-off for these calls is given here.
# Tests used:
# [1] = target: T1, Glucose-dependent insulinotropic receptor (Homo sapiens) (UniProt Q8TDV5); assay: Intrinsic activity at human GPR119 expressed in HEK293 cells assessed as stimulation of cAMP level at 10 uM incubated for 6 hrs by luciferase activity based luminometry relative to 10 uM 2-(2-(4-bromophenyl)-6-methylpyrimidin-4-ylamino)ethanol; format: functional, cell-based
# T1 sequence (whole entry): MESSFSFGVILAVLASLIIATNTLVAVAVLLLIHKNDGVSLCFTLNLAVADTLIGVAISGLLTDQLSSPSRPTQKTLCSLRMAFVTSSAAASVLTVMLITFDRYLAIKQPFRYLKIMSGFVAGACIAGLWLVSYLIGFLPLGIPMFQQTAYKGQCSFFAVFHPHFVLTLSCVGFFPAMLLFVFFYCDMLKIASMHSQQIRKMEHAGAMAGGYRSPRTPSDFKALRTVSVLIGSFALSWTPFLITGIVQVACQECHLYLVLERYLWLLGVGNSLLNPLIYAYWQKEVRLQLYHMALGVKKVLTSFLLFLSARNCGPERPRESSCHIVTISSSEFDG
# Method in brief: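 Same HEK293 hGPR119/pCRE-luciferase system with 6 h exposure, lysis in 0.2% Triton X-100/PBS and luciferase read, triplicate wells. Test compound at 10 μM; response expressed as % of the luciferase signal given by the reference agonist at 10 μM.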
# Cytochrome P450 1A2 = target: T2, Cytochrome P450 1A2 (Homo sapiens, UniProt P05177); assay: Inhibition of CYP1A2; format: ADME
# T2 sequence (P05177 whole entry): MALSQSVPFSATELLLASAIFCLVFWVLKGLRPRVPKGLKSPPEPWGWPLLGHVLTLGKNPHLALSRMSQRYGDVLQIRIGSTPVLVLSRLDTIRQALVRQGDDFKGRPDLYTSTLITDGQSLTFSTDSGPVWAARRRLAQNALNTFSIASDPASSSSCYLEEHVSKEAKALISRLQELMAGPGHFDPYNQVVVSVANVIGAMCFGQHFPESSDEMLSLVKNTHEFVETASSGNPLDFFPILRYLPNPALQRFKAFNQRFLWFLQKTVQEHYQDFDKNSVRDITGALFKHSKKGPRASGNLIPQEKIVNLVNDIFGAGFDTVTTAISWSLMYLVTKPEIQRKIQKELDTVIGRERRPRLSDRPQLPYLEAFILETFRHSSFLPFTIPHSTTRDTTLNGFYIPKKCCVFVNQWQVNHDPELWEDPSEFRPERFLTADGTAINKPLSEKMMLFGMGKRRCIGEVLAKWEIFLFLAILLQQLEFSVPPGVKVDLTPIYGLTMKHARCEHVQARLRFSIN
# Mus musculus [2] = assay: Antihyperglycemic activity in ICR mouse assessed as reduction in glucose levels at 1 mg/kg, po dosed post overnight fasting by oral glucose tolerance test; format: functional; design: scale not given: the % may be the effect or the level left
# Method in brief: (§1)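 Eight-week-old male ICR mice, fasted overnight, dosed orally with compound in 0.5% methylcellulose or vehicle alone. Oral glucose 2 g/kg given 10 min later. Tail-vein blood taken 30 min after glucose, and glucose measured by Glucose CII test.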
# [3] = target: T1, Glucose-dependent insulinotropic receptor (Homo sapiens); assay: Agonist activity at human GPR119 expressed in HEK293 cells assessed as stimulation of cAMP level incubated for 6 hrs by luciferase activity based luminometry; format: functional, cell-based
# Method in brief: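 HEK293 cells stably expressing human GPR119 plus pCRE-luciferase reporter; 2.5×10^4 cells/well, overnight at 37 °C in 5% CO₂, then compound (DMSO) at 0.01–10 μM for 6 h. Lysis in 0.2% Triton X-100/PBS pH 7.4, luminometer read of luciferase. Triplicates per concentration. EC = concentration matching the response of reference agonist at 10 μM.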
# Mus musculus [4] = assay: Antihyperglycemic activity in ICR mouse assessed as reduction in glucose levels at 3 mg/kg, po dosed post overnight fasting by oral glucose tolerance test; format: functional; design: scale not given: the % may be the effect or the level left; method in brief: as §1
# Mus musculus [5] = assay: Antihyperglycemic activity in ICR mouse assessed as reduction in glucose levels at 10 mg/kg, po dosed post overnight fasting by oral glucose tolerance test; format: functional; design: scale not given: the % may be the effect or the level left
# [6] = Stability in human liver microsomes; format: ADME, Microsome; settings: read-out: Stability
# Mus musculus [7] = assay: Antidiabetic activity in kk/Ay mouse assessed as reduction in plasma triglyceride level at 3 mg/kg, po once daily for week by Triglyceride E-test; format: functional, organism-based; design: dose 3 mg/kg
# Method in brief: (§2)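 Eight-week-old male kk/Ay mice, n = 8 per group, dosed orally once daily for one week at 3 mg/kg, with 0.5% methylcellulose vehicle group. Fed-state tail-vein blood for glucose (Glucose CII), insulin and triglyceride (Triglyceride E-test). Pancreas weighed, homogenized, extracted with acid-ethanol, spun 10 min at 3000 g, supernatant insulin assayed. Mean ± SE; Dunnett's test.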
# Mus musculus [8] = assay: Antidiabetic activity in kk/Ay mouse assessed as reduction in plasma insulin at 3 mg/kg, po once daily for week; format: functional, organism-based; design: dose 3 mg/kg; method in brief: as §2
# Mus musculus [9] = assay: Antidiabetic activity in kk/Ay mouse assessed as reduction in blood glucose at 3 mg/kg, po once daily for week by Glucose cII test; format: functional, organism-based; design: dose 3 mg/kg; method in brief: as §2
# [10] = Half life in mouse at 1 mg/kg, iv; format: ADME, organism-based; design: dose 1 mg/kg, route intravenous; settings: in vivo
# [11] = Tmax in monkey at 3 mg/kg, po; format: ADME, organism-based, Macaca mulatta; design: dose 3 mg/kg, route oral; settings: rhesus monkey, in vivo
# [12] = Total clearance in monkey at 1 mg/kg, iv; format: ADME, organism-based, Macaca mulatta; design: dose 1 mg/kg, route intravenous; settings: rhesus monkey, in vivo
# [13] = Total clearance in mouse at 1 mg/kg, iv; format: ADME, organism-based; design: dose 1 mg/kg, route intravenous; settings: in vivo
# [14] = Tmax in mouse at 3 mg/kg, po; format: ADME, organism-based; design: dose 3 mg/kg, route oral; settings: in vivo
# [15] = Volume of distribution at steady state in monkey at 1 mg/kg, iv; format: ADME, organism-based, Macaca mulatta; design: dose 1 mg/kg, route intravenous; settings: rhesus monkey, in vivo, read-out: Vdss
# [16] = Oral bioavailability in monkey at 3 mg/kg; format: ADME, organism-based, Macaca mulatta; settings: rhesus monkey, in vivo
# Mus musculus [17] = assay: Antidiabetic activity in kk/Ay mouse assessed as improvement in pancreatic insulin level at 3 mg/kg, po once daily for week
# [18] = Volume of distribution at steady state in mouse at 1 mg/kg, iv; format: ADME, organism-based; design: dose 1 mg/kg, route intravenous; settings: in vivo, read-out: Vdss
# [19] = Half life in monkey at 1 mg/kg, iv; format: ADME, organism-based, Macaca mulatta; design: dose 1 mg/kg, route intravenous; settings: rhesus monkey, in vivo
# [20] = Oral bioavailability in mouse at 3 mg/kg; format: ADME, organism-based; settings: in vivo
SMILES,Intrinsic activity [1],IC50 (Cytochrome P450 1A2),EC [3],Activity (Mus musculus [4]),other results
CCc1cc(NC[C@H](O)CO)nc(-c2ccc(Br)c(F)c2)n1,283%,1.6 µM,0.59 µM,,Activity (Mus musculus [2]): 16%
Cc1cc(NCCc2ccc[n+]([O-])c2)nc(-c2cc(F)c(Br)c(F)c2)n1,493%,,0.34 µM,15%,
Cc1cc(NCCc2ccc[n+]([O-])c2)nc(-c2ccc(Br)cc2)n1,325%,,1.2 µM,inactive,Activity (Mus musculus [5]): 38%
Cc1cc(NCCc2ccc[n+]([O-])c2)nc(-c2ccc(Cl)c(Cl)c2)n1,430%,,0.72 µM,15%,
Cc1cc(NCCc2ccc[n+]([O-])c2)nc(-c2ccccc2)n1,inactive,,,,
CCc1cc(NC[C@@H](O)CO)nc(-c2ccc(Cl)c(F)c2)n1,266%,2.1 µM,0.39 µM,,Activity (Mus musculus [2]): 24%; CLint scaled [6]: 236 mL/min/kg
Cc1cc(NCCc2ccc[n+]([O-])c2)nc(-c2ccc(Cl)cc2)n1,376%,,0.7 µM,,
Cc1cc(NCCc2ccc[n+]([O-])c2)nc(-c2cc(F)c(Cl)cc2F)n1,536%,3.7 µM,0.21 µM,27%,
Cc1cc(NC[C@H](O)CO)nc(-c2ccc(Br)c(F)c2)n1,257%,,2.3 µM,,
Cc1cc(NCCc2cc[nH]c(=O)c2)nc(-c2cc(F)c(Cl)cc2F)n1,722%,,0.0069 µM,21%,
CCc1ccc(CCOc2ccc(CC3SC(=O)NC3=O)cc2)nc1 (configuration not stated),,,,,Activity (Mus musculus [7]): Active; Activity (Mus musculus [8]): Active; Activity (Mus musculus [9]): Active
Cc1cc(NCCc2cc[nH]c(=O)c2)nc(-c2cc(F)c(Br)cc2F)n1,1080%,,0.017 µM,23%,
Cc1cc(NC[C@@H](O)CO)nc(-c2ccc(Br)c(F)c2)n1,346%,1.7 µM,1.2 µM,,
CCc1cc(NC[C@@H](O)CO)nc(-c2ccc(Br)c(F)c2)n1,284%,1.5 µM,0.19 µM,,Activity (Mus musculus [2]): 23%; CLint scaled [6]: 168 mL/min/kg
CCc1cc(NC[C@@H](O)CO)nc(-c2cc(F)c(Cl)cc2F)n1,497%,35 µM,0.28 µM,,Activity (Mus musculus [7]): Active; half-life [10]: 2.2 h; Tmax [11]: 2.2 h; clearance [12]: 12 mL/min/kg; Activity (Mus musculus [8]): Active; Activity (Mus musculus [2]): 25%; clearance [13]: 35.9 mL/min/kg; Tmax [14]: 6 min; Vd [15]: 4.7 L/kg; bioavailability [16]: 51%; Activity (Mus musculus [17]): Active; Activity (Mus musculus [9]): Active; Vd [18]: 6.9 L/kg; half-life [19]: 4.6 h; bioavailability [20]: 86%; CLint scaled [6]: < 20 mL/min/kg
CCc1cc(NC[C@@H](O)CO)nc(-c2cc(F)c(Br)cc2F)n1,391%,25 µM,0.22 µM,,Activity (Mus musculus [2]): 19%
Cc1cc(NCCc2cc[nH]c(=O)c2)nc(-c2ccc(Br)c(F)c2)n1,617%,,0.021 µM,10%,
Cc1cc(NCCc2ccc[n+]([O-])c2)nc(-c2ccc(Br)cc2F)n1,268%,,1.5 µM,19%,
Cc1cc(NCCc2ccc[n+]([O-])c2)nc(-c2cc(F)c(Br)cc2F)n1,588%,7.2 µM,0.11 µM,23%,
Cc1cc(NCCc2ccc[n+]([O-])c2)nc(-c2ccc(Br)c(F)c2)n1,573%,,0.22 µM,30%,
CCc1cc(NCCc2cc[nH]c(=O)c2)nc(-c2cc(F)c(Cl)cc2F)n1,578%,,0.013 µM,25%,
Cc1cc(NCCc2ccc[n+]([O-])c2)nc(-c2ccc(Cl)c(F)c2)n1,450%,,0.33 µM,25%,
